Source: PubChem (The Scripps Research Institute Molecular Screening Center)
HTRA1 inhibitor: blocks human HTRA1 serine peptidase. inhibition, % at 5.96 µM. 340,000 tested, 0.5% active. Q92743. recombinant HTRA1, FP-rhodamine activity-based probe, fluorescence polarization; in the data active = inhibition above about 36%;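 note: 0% = enzyme with DMSO and 100% = wells lacking enzyme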
Target sequence (Q92743 whole entry, looked up): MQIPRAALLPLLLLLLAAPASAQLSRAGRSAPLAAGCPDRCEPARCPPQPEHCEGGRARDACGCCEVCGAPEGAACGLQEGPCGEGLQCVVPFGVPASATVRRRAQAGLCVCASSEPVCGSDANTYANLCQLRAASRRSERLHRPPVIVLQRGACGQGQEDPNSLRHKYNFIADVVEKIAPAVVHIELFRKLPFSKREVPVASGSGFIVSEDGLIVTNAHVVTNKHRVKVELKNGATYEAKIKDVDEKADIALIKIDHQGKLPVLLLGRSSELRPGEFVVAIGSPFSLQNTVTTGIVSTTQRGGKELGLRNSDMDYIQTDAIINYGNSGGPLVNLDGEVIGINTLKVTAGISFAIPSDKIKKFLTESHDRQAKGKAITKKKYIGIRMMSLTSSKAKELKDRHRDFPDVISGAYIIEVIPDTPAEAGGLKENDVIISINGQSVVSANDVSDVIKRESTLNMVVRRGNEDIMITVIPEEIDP
TCR-CD3 inh: inhibitors of human TCR-CD3 interaction. TAMRA-labeled TCR probe fluorescence, biochemical. inhibition, % at 9.4 µM. 360,000 tested, 0.37% active. AID 651800; in the data active = inhibition above about 19%;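 note: recombinant mutant TCR 2C K166C tagged with TAMRA read by polarization; 0% = receptor in buffer alone and 100% = receptor with positive control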
SIAE inh: inhibitors of human sialic acid acetylesterase SIAE | Q9HAT2 | SIAE FP-Rh probe binding, fluorescence polarization | inhibition, % at 9.66 µM | 370,000 tested, 0.69% active;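 active = inhibition above a cutoff: mean of compounds within the control limits plus 3 SD of those, cut at about 17% in these data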;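 note: 0% = plate median of compound wells and 100% = probe without SIAE protein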
mABHD4 FP: inhibitors of mouse ABHD4; inhibition, % at 8.92 µM; Q8VD66; 370,000 tested, 0.54% active; purified mABHD4, FP-Rh probe fluorescence polarization; AID 720543;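 active = inhibition exceeding the mean over every tested compound plus 3 SD, cut at about 30% in these data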;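 note: 0% = plate median of compound wells and 100% = S159A mutant with DMSO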
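system = mouse ABHD4 enzyme, wild type | medium = HEPES pH 7.0, NaCl, Pluronic buffer | also added = FP-Rh probe | incubation = Enzyme–compound pre-incubation 45 min, then probe 60 min, both 25 °C | technique = fluorescence polarization, excitation 525 nm, emission 598 nm, BODIPY TMR filters | controls = S159A mutant high control, sample median low control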
PME-1 inh: blocks human protein phosphatase methylesterase 1. recombinant PME-1, FP-Rh probe fluorescence polarization. inhibition, % at 5.9 µM. 320,000 tested, 0.53% active. AID 2130;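 active = inhibition above the campaign mean of all compounds plus 3 SD, cut at about 26% in these data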;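 note: competitive labeling of PME-1 active site by serine hydrolase directed probe; 0% = PME-1 with DMSO and 100% = wells lacking PME-1 enzyme; inhibitors block probe labeling so polarization falls and inhibition rises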
Fam108B inh: Fam108B inhibition, counter-screen for RBBP9 inhibitors; recombinant Fam108B, FP-Rh probe fluorescence polarization; inhibition, % at 9.51 µM; AID 1947; 300,000 tested, 0.33% active;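 active = inhibition above the screen mean inhibition plus 3 SD, computed separately per campaign, cut at about 18% in these data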;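 note: inhibitors lower polarization as less probe binds the enzyme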
Fam108b inh conf: confirmation of mouse Fam108b serine hydrolase inhibitors | AID 1978 | inhibition, % at 9.51 µM | 930 tested, 44% active | recombinant Fam108b, FP-Rh probe fluorescence polarization | shares compounds with Fam108B inh;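 active = inhibition above a limit from the primary screen, the mean over all compounds plus 3 SD, cut at about 19% in these data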;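 note: 0% = median of active Fam108b wells and 100% = catalytically dead S170A mutant; inhibitors free the probe so polarization falls as inhibition rises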
Fam108b inh: mouse ABHD17B inhibition | shares compounds with Fam108B inh | recombinant Fam108b, gel-based ABPP, fluorophosphonate probe | inhibition, % at 20 µM | 260 tested, 44% active | AID 588649; in the data active = inhibition above about 40%
An asterisk follows results filed as active. Compounds with a hit are over-represented: about 1.8% of the library has one in this group of screens.

Screening COc1cccc(N2CCN(S(=O)(=O)c3ccc4nc(-c5ccccc5)[nH]c4c3)CC2)c1 returned HTRA1 inhibitor -16, TCR-CD3 inh 8, SIAE inh 7, mABHD4 FP -11, PME-1 inh 13, Fam108B inh 21* and Fam108b inh conf -12.
Screening Cc1ccc2nc(/C(C#N)=C\c3ccc(N4CCCCC4)c([N+](=O)[O-])c3)[nH]c2c1 returned HTRA1 inhibitor -6, TCR-CD3 inh 14, SIAE inh -1, mABHD4 FP 19, PME-1 inh 68*, Fam108B inh 31* and Fam108b inh conf 0.
Screening O=[N+]([O-])c1cccc(-c2nc(-c3cccs3)c(-c3cccs3)[nH]2)c1 returned HTRA1 inhibitor 9, TCR-CD3 inh 0, SIAE inh 9, mABHD4 FP 10, PME-1 inh 32*, Fam108B inh 26* and Fam108b inh conf 7.
`COc1cc(-c2nc(-c3ccc4c(c3)-c3ccccc3S4(=O)=O)c(-c3ccccc3)[nH]2)cc(OC)c1O` gave HTRA1 inhibitor 35, TCR-CD3 inh 0, SIAE inh 14, mABHD4 FP 20, PME-1 inh 1, Fam108B inh 32*, Fam108b inh conf 37* and Fam108b inh 80*.
`CCN(CC)S(=O)(=O)c1ccc(N/N=C/c2ccc(O)cc2O)nc1` gave HTRA1 inhibitor 5, TCR-CD3 inh -4, SIAE inh 12, mABHD4 FP 18, PME-1 inh 48*, Fam108B inh 22* and Fam108b inh conf 6.
For Cc1cccnc1Nc1nc(-c2ccc(O)cc2O)cs1 the results were HTRA1 inhibitor 15, TCR-CD3 inh 5, SIAE inh 8, mABHD4 FP 5, PME-1 inh 23, Fam108B inh 18* and Fam108b inh conf 10.
For CC1CN(CC(O)c2ccc(Br)cc2)CCO1 (configuration not stated) the results were HTRA1 inhibitor 2, TCR-CD3 inh -1, SIAE inh 5 and mABHD4 FP -1.
For C=CCN1[C@H](CC(C)C)COc2cc(N3CCCC3)ccc2S1(=O)=O the results were SIAE inh -1 and mABHD4 FP 0.
`O=C(COC(=O)CNC(=O)c1ccc(Cl)cc1)Nc1cccc(S(=O)(=O)N2CCCC2)c1` gave HTRA1 inhibitor -5, TCR-CD3 inh -5, SIAE inh 3, mABHD4 FP 4, PME-1 inh -2, Fam108B inh 64* and Fam108b inh conf -5.
Screening Cn1cccc1/C=C1\SC(=S)N(NC(=O)c2ccccc2O)C1=O returned HTRA1 inhibitor 3, TCR-CD3 inh 0, SIAE inh -2, mABHD4 FP 2, PME-1 inh -1 and Fam108B inh 1.
COc1ccc(S[C@]2(C(=O)N3CCN(c4ncccn4)CC3)CC(=O)N(C(=O)c3ccccc3)[C@@H]2c2ccc(OC)cc2)cc1 was read as SIAE inh -3 and mABHD4 FP -1.
For CCOc1cc(N2CCOCC2)c(OCC)cc1NC(=O)CN1C(=O)NC2(CCCCC2C)C1=O (configuration not stated) the results were HTRA1 inhibitor 6, TCR-CD3 inh -7, SIAE inh 14 and mABHD4 FP 8.
`Cc1ccc(C)c(-n2c3nc(=O)[nH]c(=O)c-3cc3cc([N+](=O)[O-])ccc32)c1` gave HTRA1 inhibitor 29, TCR-CD3 inh -7, SIAE inh 10, mABHD4 FP 18, PME-1 inh 36*, Fam108B inh 26*, Fam108b inh conf 35* and Fam108b inh 70*.
COCCn1c(N)c(C(=O)NCC2CCCO2)c2nc3ccccc3nc21 (configuration not stated) was read as HTRA1 inhibitor -8, TCR-CD3 inh 0, SIAE inh 0, mABHD4 FP 6, PME-1 inh 38*, Fam108B inh 61* and Fam108b inh conf -7.
C=CCNC(=O)Nc1ccc2c(c1)[C@]1(CC(=O)N(CC(C)C)C1c1ccccc1)C(=O)N2C (some centres not stated) was read as SIAE inh -4 and mABHD4 FP 3.
O=C(Nc1cccc(-c2csc(Nc3cccc(C(F)(F)F)c3)n2)c1)c1cc([N+](=O)[O-])cc(C(F)(F)F)c1 was read as HTRA1 inhibitor -9, TCR-CD3 inh 8, SIAE inh 4, mABHD4 FP -1, PME-1 inh 2, Fam108B inh 19* and Fam108b inh conf 2.
For CCOc1ccc(-c2c(C(=O)N/N=C/c3c[nH]c4ccccc34)nnn2-c2nonc2N)cc1 the results were HTRA1 inhibitor -5, TCR-CD3 inh 7, SIAE inh 10, mABHD4 FP -7, PME-1 inh 21, Fam108B inh 19* and Fam108b inh conf -4.
CC(=O)N1CCN(C(=O)c2ccc(S(=O)(=O)Nc3ccccc3C)cc2)CC1 was read as HTRA1 inhibitor 3, TCR-CD3 inh 4, SIAE inh -1, mABHD4 FP -7, PME-1 inh 5 and Fam108B inh 2.
`O=C(CN1CCCc2ccccc21)N/N=C/c1c(O)ccc2ccccc12` gave HTRA1 inhibitor 13, TCR-CD3 inh 8, SIAE inh 8, mABHD4 FP 21, PME-1 inh 31*, Fam108B inh 43* and Fam108b inh conf 16.
`CC(C)C[C@@H]1COc2cc(Br)ccc2S(=O)(=O)N1Cc1cn(CCC2OCCCO2)nn1` gave SIAE inh 2 and mABHD4 FP -2.
For Cc1ccccc1CN1CCCCC(NC(=O)Nc2ccccc2)C1=O (configuration not stated) the results were SIAE inh 2 and mABHD4 FP 2.
COc1ccc(OC)c(Nc2nc(-c3sc(N)nc3C)cs2)c1 was read as HTRA1 inhibitor 31, TCR-CD3 inh -1, SIAE inh 5, mABHD4 FP 17, PME-1 inh 13, Fam108B inh 21* and Fam108b inh conf 17.
Screening CC(NC(=O)COc1ccccc1)C1COc2ccccc2O1 (configuration not stated) returned HTRA1 inhibitor 8, TCR-CD3 inh 1, SIAE inh 12, mABHD4 FP 0, PME-1 inh 3 and Fam108B inh 7.
c1ccc(CNc2ncn[nH]2)cc1 was read as HTRA1 inhibitor -2, TCR-CD3 inh 2, SIAE inh 2 and mABHD4 FP -2.
COC1CCN(C(=O)C2CCC(=O)N(CCc3cccc(F)c3)C2)CC1 (configuration not stated) was read as HTRA1 inhibitor -1, TCR-CD3 inh 1, SIAE inh -3, mABHD4 FP 2, PME-1 inh 0 and Fam108B inh 0.
For O=S(=O)(Nc1cc2nc3ccccc3nc2n1Cc1ccccc1)c1ccc(Cl)cc1 the results were HTRA1 inhibitor 29, TCR-CD3 inh -5, SIAE inh 30*, mABHD4 FP 8, PME-1 inh 53*, Fam108B inh 43*, Fam108b inh conf 64* and Fam108b inh 20.
